Our source for the ED50/ED50(Taxol), ED50/ED50(Taxol) (dimensionless ratio) and ED50 values is ChEMBL document CHEMBL1134472, “Synthesis and NMR-driven conformational analysis of taxol analogues conformationally constrained on the C13 side chain” (2001).

Each structure is given as a SMILES string. Calls of active or inactive are those of the source. No cut-off for these calls is given here.

One assay deals with MCF7. The assay can be described thus: Cytotoxicity against MCF-7 cells with reference to taxol. Type of assay: functional. The following applies: Homo sapiens. The gist of the method: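 Result is the test compound's ED50 in MCF7 cells divided by the paclitaxel ED50 from the same cytotoxicity assay.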
In assay [1] the target is Tubulin alpha chain (Sus scrofa) (UniProt P02550). The assay can be described thus: Tubulin binding with reference to taxol was determined by tubulin assembly assay. The essentials:
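Activity is the ED50 in a tubulin assembly assay, given as a ratio to the paclitaxel ED50 from the same assay.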

Chain of Tubulin alpha chain (Sus scrofa) (P02550 whole entry, looked up): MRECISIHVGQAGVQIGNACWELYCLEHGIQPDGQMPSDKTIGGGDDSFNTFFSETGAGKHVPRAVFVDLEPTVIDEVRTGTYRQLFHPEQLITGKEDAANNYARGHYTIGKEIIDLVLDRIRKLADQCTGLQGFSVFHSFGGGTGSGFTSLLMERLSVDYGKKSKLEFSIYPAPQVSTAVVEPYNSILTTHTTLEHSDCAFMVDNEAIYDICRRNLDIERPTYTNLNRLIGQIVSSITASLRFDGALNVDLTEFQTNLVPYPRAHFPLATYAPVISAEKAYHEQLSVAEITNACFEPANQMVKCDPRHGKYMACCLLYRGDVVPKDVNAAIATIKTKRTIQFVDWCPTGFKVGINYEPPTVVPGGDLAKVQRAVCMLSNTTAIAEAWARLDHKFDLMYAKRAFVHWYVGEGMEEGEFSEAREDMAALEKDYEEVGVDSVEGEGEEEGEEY

`CC(=O)O[C@H]1C(=O)[C@@]2(C)[C@H]([C@H](OC(=O)c3ccccc3)[C@]3(O)C[C@H](OC(=O)[C@H](O)[C@@H](NC(=O)c4ccccc4)c4ccccc4)C(C)=C1C3(C)C)[C@]1(OC(C)=O)CO[C@@H]1C[C@@H]2O` [PACLITAXEL] returned an ED50/ED50(Taxol) with MCF7 of 4 dimensionless ratio.

On to `CC(=O)O[C@H]1C(=O)[C@@]2(C)[C@H]([C@H](OC(=O)c3ccccc3)[C@]3(O)CC(OC(=O)[C@@]4(O)Cc5ccccc5[C@@H]4NC(=O)c4ccccc4)C(C)=C1C3(C)C)[C@]1(OC(C)=O)CO[C@@H]1C[C@@H]2O` (stereo not given in full), for which the ED50/ED50(Taxol) (dimensionless ratio) in assay [1] turned out to be 4. Also, the ED50/ED50(Taxol) with MCF7 turned out to be 9 dimensionless ratio.

Consider `CC(=O)O[C@@]12CO[C@@H]1C[C@H](O)[C@@]1(C)C(=O)[C@H](O)C3=C(C)C(OC(=O)[C@@]4(O)CCc5ccccc5[C@@H]4NC(=O)OC(C)(C)C)C[C@@](O)([C@@H](OC(=O)c4ccccc4)[C@H]21)C3(C)C` (stereo not given in full), for which the ED50/ED50(Taxol) (dimensionless ratio) in assay [1] turned out to be 30. In the assay on MCF7, this compound yielded an ED50/ED50(Taxol) of 239 dimensionless ratio.

In the case of `CC(=O)O[C@H]1C(=O)[C@@]2(C)[C@H]([C@H](OC(=O)c3ccccc3)[C@]3(O)CC(OC(=O)[C@@]4(O)CCc5ccccc5[C@@H]4NC(=O)c4ccccc4)C(C)=C1C3(C)C)[C@]1(OC(C)=O)CO[C@@H]1C[C@@H]2O` (stereo not given in full), the ED50/ED50(Taxol) (dimensionless ratio) in assay [1] was determined as 42. In the assay on MCF7, the ED50/ED50(Taxol) came out at 333 dimensionless ratio.

As for `CC(=O)O[C@H]1C(=O)[C@@]2(C)[C@H]([C@H](OC(=O)c3ccccc3)[C@]3(O)CC(OC(=O)[C@]4(O)Cc5ccccc5[C@@H]4NC(=O)c4ccccc4)C(C)=C1C3(C)C)[C@]1(OC(C)=O)CO[C@@H]1C[C@@H]2O` (stereo not given in full), the ED50 entry in assay [1] is “inactive”. For the same compound, the ED50/ED50(Taxol) in the assay with MCF7 came out at 1600 dimensionless ratio.

Take `CC(=O)O[C@@]12CO[C@@H]1C[C@H](O)[C@@]1(C)C(=O)[C@H](O)C3=C(C)C(OC(=O)[C@@]4(O)Cc5ccccc5[C@@H]4NC(=O)OC(C)(C)C)C[C@@](O)([C@@H](OC(=O)c4ccccc4)[C@H]21)C3(C)C` (stereo not given in full): the ED50/ED50(Taxol) (dimensionless ratio) in assay [1] was 7.
